Source: ChEMBL document CHEMBL1909573, “Synthesis and biological evaluation of (2,5-dihydro-1H-pyrrol-1-yl)-2H-chromen-2-ones as free radical scavengers” (Eur J Med Chem, 2011)
Active and inactive are the calls of the source. The calls are words filed in the database; no cut-off is given here.

Columns and labels:
[1] = test system: Radical scavenging activity; assay: Antioxidant activity assessed as DPPH free radical scavenging activity at 100 uM after 20 mins; type: functional
Method in brief: (§1)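 Compound solutions in ethanol were mixed with an equal volume of DPPH in absolute ethanol, giving compound concentrations of 50 and 100. Ethanol served as the control. Absorbance at 517 nm was read after 20 and 60 min at room temperature. Each run was done at least in triplicate, with the SD of absorbance under 10% of the mean.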

[2] = Antioxidant activity assessed as hydroxyl radical scavenging activity at 100 uM after 30 mins; type: functional
[3] = Antioxidant activity assessed as inhibition of AAPH-induced lipid peroxidation at 100 uM; type: functional
[4] = test system: Radical scavenging activity; assay: Antioxidant activity assessed as reduction in DPPH free radical at 50 uM after 60 mins; type: functional; method in brief: as §1
[5] = test system: Radical scavenging activity; assay: Antioxidant activity assessed as DPPH free radical scavenging activity at 100 uM after 60 mins; type: functional; method in brief: as §1
[6] = Antioxidant activity assessed as inhibition of superoxide anion radical production at 100 uM after 2 mins by nitroblue tetrazolium method; type: functional
Method in brief: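 This was a nitroblue tetrazolium assay. The mixture held […] in 19 mM phosphate buffer, pH 7.4. Compounds were preincubated 2 min before NADH was added. After 2 min at room temperature, absorbance at 560 nm was read against a PMS-containing blank. Runs were done at least in triplicate.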

[7] = test system: Radical scavenging activity; assay: Antioxidant activity assessed as reduction in DPPH stable free radical at 50 uM after 20 mins; type: functional; method in brief: as §1
[8] = test system: Radical scavenging activity; assay: Antioxidant activity assessed as DPPH free radical scavenging activity at 100 uM; type: functional; method in brief: as §1
Glycine max = assay: Inhibition of soybean lipoxygenase assessed as conversion of sodium linoleate to 13-hydroperoxylinoleic acid at 100 uM
Method in brief: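 Soybean lipoxygenase was measured by UV absorbance. Runs were done at least in triplicate, with the SD of absorbance under 10% of the mean.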

Molecule `O=c1ccc2cc(N3CC=CC3)ccc2o1` has an Activity [1] of 49%, an inhibition [2] of 90% and an inhibition [3] of 86%. For the same molecule, the Activity [4] was “inactive”, the Activity [5] was 71% and the inhibition [6] was “inactive”. For the same molecule, the Activity [7] was “inactive”.

With `Cc1c(C)c2c(c(C)c1O)CCC(C)(C(=O)O)O2` (stereo not drawn) the inhibition [2] was 63%, the inhibition [3] was 73% and the Activity [8] was “Dose-dependent effect”.

With `Cc1cc2oc(=O)ccc2cc1-n1cccc1` the Activity [1] was 14%, the Activity [4] was “inactive” and the Activity [8] was “Dose-dependent effect”. The Activity [5] was 14%, the inhibition [6] was “inactive” and the Activity [7] was “inactive”.

For `O=c1cc(N2CC=CC2)c2ccccc2o1`, the Activity [1] was 8%, the inhibition [2] was 83% and the inhibition [3] was 100%. The Activity [4] was “inactive”, the inhibition (Glycine max) was 43% and the Activity [5] was 27%. The inhibition [6] was “inactive” and the Activity [7] was “inactive”.

In the case of `Cc1ccc2oc(=O)ccc2c1N1CC=CC1`, the Activity [1] was 5%, the inhibition [3] was 57% and the Activity [4] was “inactive”. The Activity [8] was “Dose-dependent effect”, the Activity [5] was 5% and the inhibition [6] was “inactive”. The Activity [7] was “inactive”.

With `Cc1cc2ccc(=O)oc2cc1-n1cccc1` the Activity [1] was 13%, the inhibition [2] was 88% and the Activity [4] was “inactive”. The Activity [8] was “Dose-dependent effect”, the Activity [5] was 13% and the inhibition [6] was “inactive”. The Activity [7] was “inactive”.

With `O=c1ccc2cc(-n3cccc3)ccc2o1` the Activity [1] was 18%, the inhibition [3] was 1% and the Activity [4] was “inactive”. The Activity [8] was “Dose-dependent effect”, the Activity [5] was 19% and the inhibition [6] was “inactive”. For the same molecule, the Activity [7] was “inactive”.

`Cc1ccc2oc(=O)ccc2c1-n1cccc1` showed an Activity [1] of 7%, an inhibition [2] of 91% and an inhibition [3] of 71%. The Activity [4] was “inactive”, the Activity [8] was “Dose-dependent effect” and the inhibition (Glycine max) was 55.5%. The Activity [5] was 7%, the inhibition [6] was “inactive” and the Activity [7] was “inactive”.

In the case of `Cc1cc2oc(=O)ccc2cc1N1CC=CC1`, the Activity [1] was 9%, the inhibition [2] was 77% and the inhibition [3] was 91%. For the same molecule, the Activity [4] was “inactive”, the Activity [8] was “Dose-dependent effect” and the inhibition (Glycine max) was 60%. For the same molecule, the Activity [5] was 10%, the inhibition [6] was “inactive” and the Activity [7] was “inactive”.

In the case of `O=c1ccc2ccccc2o1`, the Activity [1] was 5%, the inhibition [2] was 78% and the Activity [8] was “Dose-dependent effect”. It also gave an inhibition (Glycine max) of 15% and an Activity [5] of 21%.

For `Cc1ccc2ccc(=O)oc2c1`, the Activity [1] was 2%, the inhibition [2] was 44% and the Activity [8] was “Dose-dependent effect”. The inhibition (Glycine max) was 89% and the Activity [5] was 2%.

Work on `Cc1cc(=O)oc2cc(-n3cccc3)ccc12` yielded an Activity [1] of 14%, an inhibition [2] of 9% and an inhibition [3] of 46%. For the same molecule, the Activity [4] was “inactive”, the Activity [8] was “Dose-dependent effect” and the inhibition (Glycine max) was 12%. The Activity [5] was 14%, the inhibition [6] was “inactive” and the Activity [7] was “inactive”.

`Cc1cc(=O)oc2cc(N3CC=CC3)ccc12` gave an Activity [1] of 5%, an inhibition [2] of 85% and an inhibition [3] of 87%. For the same molecule, the Activity [4] was “inactive”, the inhibition (Glycine max) was 28% and the Activity [5] was 20%. For the same molecule, the inhibition [6] was “inactive” and the Activity [7] was “inactive”.

In the case of `Cc1cc2ccc(=O)oc2cc1N1CC=CC1`, the Activity [1] was 5%, the inhibition [2] was 41% and the inhibition [3] was 24%. The Activity [4] was “inactive”, the Activity [8] was “Dose-dependent effect” and the inhibition (Glycine max) was 52.5%. For the same molecule, the Activity [5] was 7%, the inhibition [6] was “inactive” and the Activity [7] was “inactive”.

In the case of `CC(Cc1ccc(O)c(O)c1)C(C)Cc1ccc(O)c(O)c1` (stereo not drawn), the Activity [1] was 81%, the Activity [8] was “Dose-dependent effect” and the inhibition (Glycine max) was 84%. For the same molecule, the Activity [5] was 83%.
